Test results as given in publication PMC11406440 (Food and chemical toxicology : an international journal …, 2024).

Test system: spleen cells
Assay: Spleen immune phenotyping by flow cytometry
Format: in vivo, B6C3F1 mice
Settings: 28 days; for Spleen B-cells frequency / Spleen B-cells number / Spleen CD4+ frequency / Spleen CD4+ number / Spleen CD8+ frequency / Spleen CD8+ number / Spleen CD11b + Ly6C+ frequency / Spleen CD11b + Ly6C+ number / Spleen CD11b + Ly6C- frequency / Spleen CD11b + Ly6C- number / Spleen CD11b+ frequency / Spleen CD11b+ number / Spleen CD86 B-cells / Spleen CD86 DCs / Spleen Cellularity / Spleen Dendritic Cells frequency / Spleen Dendritic Cells number / Spleen MHCII B-cells / Spleen MHCII DCs / Spleen NK frequency / Spleen NK number / Spleen Neutrophils frequency / Spleen Neutrophils number: mean ± SE
Procedure, shortened: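 Female B6C3F1 mice (5/group) received 25 μl/ear of acetone vehicle or 1.25, 2.5 or 5% w/v test compound on the dorsal surface of each ear, once daily for 28 days. They were euthanized about 24 h later. Single-cell suspensions were made from both auricular dLNs, half a spleen or one ear pinna. Cells were Fc-blocked (anti-CD16/32), stained with surface antibody cocktails and acquired on an LSR II, with FMO gating controls.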

With `O=S(=O)(O)C(F)(F)C(F)(F)C(F)(F)C(F)(F)C(F)(F)C(F)(F)F` [PFHxS, Perfluorohexane sulfonic acid] the “Spleen B-cells frequency” value (1.25% PFHxS) was 31.48 ± 0.59%, the “Spleen B-cells number” value (1.25% PFHxS) was 2.50 ± 0.38 x 10^7 and the “Spleen CD4+ frequency” value (1.25% PFHxS) was 24.60 ± 0.70%. For the same molecule, the “Spleen CD4+ number” value (1.25% PFHxS) was 1.95 ± 0.30 x 10^7, the “Spleen CD8+ frequency” value (1.25% PFHxS) was 15.12 ± 0.73% and the “Spleen CD8+ number” value (1.25% PFHxS) was 11.70 ± 1.45 x 10^6. The “Spleen CD11b + Ly6C+ frequency” value (1.25% PFHxS) was 1.11 ± 0.09%, the “Spleen CD11b + Ly6C+ number” value (1.25% PFHxS) was 9.05 ± 1.59 x 10^5 and the “Spleen CD11b + Ly6C- frequency” value (1.25% PFHxS) was 2.63 ± 0.16 %. The “Spleen CD11b + Ly6C- number” value (1.25% PFHxS) was 21.00 ± 3.46 x 10^5, the “Spleen CD11b+ frequency” value (1.25% PFHxS) was 3.90 ± 0.21% and the “Spleen CD11b+ number” value (1.25% PFHxS) was 3.13 ± 0.51 x 10^6. The “Spleen CD86 B-cells” value (1.25% PFHxS) was 341.20 ± 16.00 MFI, the “Spleen CD86 DCs” value (1.25% PFHxS) was 1733.80 ± 46.13 MFI and the “Spleen Cellularity” value (1.25% PFHxS) was 7.91 ± 1.16 x 10^7. The “Spleen Dendritic Cells frequency” value (1.25% PFHxS) was 3.33 ± 0.32%, the “Spleen Dendritic Cells number” value (1.25% PFHxS) was 2.70 ± 0.48 x 10^6 and the “Spleen MHCII B-cells” value (1.25% PFHxS) was 1334.60 ± 89.70 MFI. The “Spleen MHCII DCs” value (1.25% PFHxS) was 4141.40 ± 112.06 MFI, the “Spleen NK frequency” value (1.25% PFHxS) was 2.52 ± 0.17% and the “Spleen NK number” value (1.25% PFHxS) was 20.00 ± 3.26 x 10^5. For the same molecule, the “Spleen Neutrophils frequency” value (1.25% PFHxS) was 1.76 ± 0.14%, the “Spleen Neutrophils number” value (1.25% PFHxS) was 14.00 ± 2.38 x 10^5 and the “Spleen eosinophils frequency and number” value (1.25%, 2.5%, 5% PFHxS) was “decrease”. For the same molecule, the “Spleen B-cells frequency” value (2.5% PFHxS) was 32.48 ± 0.37%, the “Spleen B-cells number” value (2.5% PFHxS) was 1.62 ± 0.19 x 10^7 and the “Spleen CD4+ frequency” value (2.5% PFHxS) was 26.26 ± 0.79 %. The “Spleen CD4+ number” value (2.5% PFHxS) was 1.30 ± 0.13 x 10^7, the “Spleen CD8+ frequency” value (2.5% PFHxS) was 16.74 ± 0.56 % and the “Spleen CD8+ number” value (2.5% PFHxS) was 8.25 ± 0.73 x 10^6. The “Spleen CD11b + Ly6C+ frequency” value (2.5% PFHxS) was 0.72 ± 0.11 %, the “Spleen CD11b + Ly6C+ number” value (2.5% PFHxS) was 3.77 ± 0.85 x 10^5 and the “Spleen CD11b + Ly6C- frequency” value (2.5% PFHxS) was 2.21 ± 0.13 %. For the same molecule, the “Spleen CD11b + Ly6C- number” value (2.5% PFHxS) was 11.20 ± 1.52 x 10^5, the “Spleen CD11b+ frequency” value (2.5% PFHxS) was 3.07 ± 0.21 % and the “Spleen CD11b+ number” value (2.5% PFHxS) was 1.56 ± 0.24 x 10^6. The “Spleen CD86 B-cells” value (2.5% PFHxS) was 280.80 ± 10.49 MFI, the “Spleen CD86 DCs” value (2.5% PFHxS) was 1677.40 ± 60.65 MFI and the “Spleen Cellularity” value (2.5% PFHxS) was 4.99 ± 0.55 x 10^7. The “Spleen Dendritic Cells frequency” value (2.5% PFHxS) was 3.36 ± 0.48%, the “Spleen Dendritic Cells number” value (2.5% PFHxS) was 1.71 ± 0.33 x 10^6 and the “Spleen MHCII B-cells” value (2.5% PFHxS) was 1235.60 ± 111.64 MFI. The “Spleen MHCII DCs” value (2.5% PFHxS) was 4003.00 ± 145.61 MFI, the “Spleen NK frequency” value (2.5% PFHxS) was 2.19 ± 0.06 % and the “Spleen NK number” value (2.5% PFHxS) was 10.90 ± 1.04 x 10^5. The “Spleen Neutrophils frequency” value (2.5% PFHxS) was 1.69 ± 0.21%, the “Spleen Neutrophils number” value (2.5% PFHxS) was 8.87 ± 2.15 x 10^5 and the “Spleen B-cells frequency” value (5% PFHxS) was 30.06 ± 0.55 %. The “Spleen B-cells number” value (5% PFHxS) was 1.11 ± 0.15 x 10^7, the “Spleen CD4+ frequency” value (5% PFHxS) was 26.90 ± 0.70 % and the “Spleen CD4+ number” value (5% PFHxS) was 0.99 ± 0.12 x 10^7. For the same molecule, the “Spleen CD8+ frequency” value (5% PFHxS) was 18.12 ± 0.59 %, the “Spleen CD8+ number” value (5% PFHxS) was 6.58 ± 0.73 x 10^6 and the “Spleen CD11b + Ly6C+ frequency” value (5% PFHxS) was 0.68 ± 0.13 %. For the same molecule, the “Spleen CD11b + Ly6C+ number” value (5% PFHxS) was 2.52 ± 0.56 x 10^5, the “Spleen CD11b + Ly6C- frequency” value (5% PFHxS) was 1.69 ± 0.13 % and the “Spleen CD11b + Ly6C- number” value (5% PFHxS) was 6.28 ± 0.91 x 10^5. The “Spleen CD11b+ frequency” value (5% PFHxS) was 2.49 ± 0.24 %, the “Spleen CD11b+ number” value (5% PFHxS) was 0.93 ± 0.15 x 10^6 and the “Spleen CD86 B-cells” value (5% PFHxS) was 302.60 ± 14.79 MFI. For the same molecule, the “Spleen CD86 DCs” value (5% PFHxS) was 1754.60 ± 67.69 MFI, the “Spleen Cellularity” value (5% PFHxS) was 3.68 ± 0.45 x 10^7 and the “Spleen Dendritic Cells frequency” value (5% PFHxS) was 3.34 ± 0.31%. For the same molecule, the “Spleen Dendritic Cells number” value (5% PFHxS) was 1.26 ± 0.20 x 10^6, the “Spleen MHCII B-cells” value (5% PFHxS) was 1093.20 ± 94.51 MFI and the “Spleen MHCII DCs” value (5% PFHxS) was 3854.60 ± 88.79 MFI. The “Spleen NK frequency” value (5% PFHxS) was 1.71 ± 0.17 % and the “Spleen NK number” value (5% PFHxS) was 6.35 ± 0.96 x 10^5.
